# According to ChEMBL document CHEMBL4118216, “Adamantyl thioureas as soluble epoxide hydrolase inhibitors” (Bioorg Med Chem Lett, 2018):
# What was measured:
# [1] = target: T1, Bifunctional epoxide hydrolase 2 (Homo sapiens, UniProt P34913); assay: Inhibition of recombinant human sEH expressed in baculovirus expression system using CMNPC as substrate preincubated for 5 mins followed by substrate addition measured for 10 mins by fluorescent based assay
# T1 sequence (P34913 whole entry): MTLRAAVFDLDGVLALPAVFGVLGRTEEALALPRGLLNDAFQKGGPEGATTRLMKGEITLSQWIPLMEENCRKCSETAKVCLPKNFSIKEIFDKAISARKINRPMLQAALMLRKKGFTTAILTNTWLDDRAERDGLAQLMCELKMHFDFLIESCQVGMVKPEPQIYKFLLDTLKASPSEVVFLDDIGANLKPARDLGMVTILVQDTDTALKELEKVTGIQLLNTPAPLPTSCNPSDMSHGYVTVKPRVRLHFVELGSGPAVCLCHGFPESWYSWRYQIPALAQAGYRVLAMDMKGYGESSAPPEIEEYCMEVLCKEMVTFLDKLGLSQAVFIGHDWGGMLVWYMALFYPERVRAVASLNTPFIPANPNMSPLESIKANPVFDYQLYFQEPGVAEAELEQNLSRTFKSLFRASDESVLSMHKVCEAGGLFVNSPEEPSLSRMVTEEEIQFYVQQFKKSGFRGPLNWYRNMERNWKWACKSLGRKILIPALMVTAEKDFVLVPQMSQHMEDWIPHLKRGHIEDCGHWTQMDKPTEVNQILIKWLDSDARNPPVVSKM
# Method in brief: (§1)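 Kinetic fluorescent assay giving IC50 values; each value is the mean of three separate experiments.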
# [2] = Aqueous solubility of the compound in 0.1 M sodium phosphate buffer at pH 7.4; assay type: physicochemical
# Method in brief: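 Solubility determined in 0.1 M sodium phosphate buffer, pH 7.4, with 1% DMSO present.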
# [3] = target: T2, Bifunctional epoxide hydrolase 2 (Rattus norvegicus, UniProt P80299); assay: Inhibition of rat sEH using CMNPC as substrate preincubated for 5 mins followed by substrate addition measured for 10 mins by fluorescent based assay; method in brief: as §1
# T2 sequence (P80299 whole entry): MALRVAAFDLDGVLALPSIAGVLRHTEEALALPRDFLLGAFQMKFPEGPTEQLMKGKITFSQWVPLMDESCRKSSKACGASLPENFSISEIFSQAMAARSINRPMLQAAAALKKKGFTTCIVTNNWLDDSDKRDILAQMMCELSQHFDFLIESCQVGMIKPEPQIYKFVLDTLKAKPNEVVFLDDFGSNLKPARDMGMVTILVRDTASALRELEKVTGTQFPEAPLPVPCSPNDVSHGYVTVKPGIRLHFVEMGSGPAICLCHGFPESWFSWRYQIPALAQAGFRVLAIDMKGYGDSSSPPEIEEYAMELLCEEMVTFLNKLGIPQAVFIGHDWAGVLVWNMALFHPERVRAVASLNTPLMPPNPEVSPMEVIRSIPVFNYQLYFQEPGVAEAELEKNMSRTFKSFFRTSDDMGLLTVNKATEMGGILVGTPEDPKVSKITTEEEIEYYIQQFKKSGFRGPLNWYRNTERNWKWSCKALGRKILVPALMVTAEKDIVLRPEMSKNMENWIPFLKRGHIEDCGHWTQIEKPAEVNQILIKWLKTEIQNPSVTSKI
# [4] = target: T3, Bifunctional epoxide hydrolase 2 (Mus musculus, UniProt P34914); assay: Inhibition of recombinant mouse sEH expressed in baculovirus expression system using CMNPC as substrate preincubated for 5 mins followed by substrate addition measured for 10 mins by fluorescent based assay; method in brief: as §1
# T3 sequence (P34914 whole entry): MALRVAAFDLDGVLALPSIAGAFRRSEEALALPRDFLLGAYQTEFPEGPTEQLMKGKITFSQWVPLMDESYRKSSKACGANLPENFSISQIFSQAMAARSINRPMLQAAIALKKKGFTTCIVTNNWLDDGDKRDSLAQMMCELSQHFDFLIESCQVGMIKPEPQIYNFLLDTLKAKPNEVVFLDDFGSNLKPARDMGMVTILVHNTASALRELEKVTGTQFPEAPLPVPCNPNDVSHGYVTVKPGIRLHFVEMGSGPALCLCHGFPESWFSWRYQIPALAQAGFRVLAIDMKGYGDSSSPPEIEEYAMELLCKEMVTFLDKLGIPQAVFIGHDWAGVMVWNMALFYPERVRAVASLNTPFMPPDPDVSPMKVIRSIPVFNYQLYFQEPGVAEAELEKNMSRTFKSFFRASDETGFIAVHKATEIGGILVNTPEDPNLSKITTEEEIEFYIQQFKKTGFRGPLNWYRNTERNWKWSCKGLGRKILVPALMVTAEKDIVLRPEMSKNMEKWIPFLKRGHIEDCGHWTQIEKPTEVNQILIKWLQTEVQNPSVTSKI
IC50 [1] [nM],solubility [2] [µM],IC50 [3] [nM],IC50 [4] [nM],SMILES
52,60 to 80,,,S=C(NCCc1ccccc1)NCCC12CC3CC(CC(C3)C1)C2
216,8 to 12,,,CC12CC3CC(C)(C1)CC(NC(=S)NCCc1ccccc1)(C3)C2
2590,,,,CC(NC(=S)Nc1ccccc1)C12CC3CC(CC(C3)C1)C2 (configuration not stated)
1220,40 to 60,,,CC12CC3CC(C)(C1)CC(NC(=S)Nc1ccccc1)(C3)C2
345,20 to 30,,,CC(NC(=S)NCCc1ccccc1)C12CC3CC(CC(C3)C1)C2 (configuration not stated)
2480,70 to 80,,,CC12CC3CC(C)(C1)CC(NC(=S)Nc1ccc(C45CC6CC(CC(C6)C4)C5)cc1)(C3)C2
58,10 to 15,,,CC12CC3CC(C)(C1)CC(NC(=S)NCc1ccccc1)(C3)C2
160,80 to 90,,,Fc1cccc(NC(=S)NCCC23CC4CC(CC(C4)C2)C3)c1
58,50 to 60,,,CC12CC3CC(C)(C1)CC(NC(=S)Nc1cccc(F)c1)(C3)C2
50200,,,,CCC(CC12CC3CC(CC(C3)C1)C2)NC(=S)Nc1ccccc1 (configuration not stated)

# Continued, molecule first:
SMILES,IC50 [1] [nM],solubility [2] [µM],IC50 [3] [nM],IC50 [4] [nM]
S=C(NC12CC3CC(CC(C3)C1)C2)NC12CC3CC(CC(C3)C1)C2,11.2,30 to 40,,
CC(NC(=S)NCCCCNC(=S)NC(C)C12CC3CC(CC(C3)C1)C2)C12CC3CC(CC(C3)C1)C2 (configuration not stated),,120 to 130,,
CC(NC(=S)Nc1ccc(C23CC4CC(CC(C4)C2)C3)cc1)C12CC3CC(CC(C3)C1)C2 (configuration not stated),57400,10 to 15,,
S=C(NCCC12CC3CC(CC(C3)C1)C2)Nc1ccc(C23CC4CC(CC(C4)C2)C3)cc1,5330,100 to 120,,
S=C(NCCC12CC3CC(CC(C3)C1)C2)NC1C2CC3CC(C2)CC1C3 (configuration not stated),259,125 to 150,,
S=C(NCC12CC3CC(CC(C3)C1)C2)NC12CC3CC(CC(C3)C1)C2,20.8,70 to 80,,
S=C(NCCCCCCNC(=S)NC12CC3CC(CC(C3)C1)C2)NC12CC3CC(CC(C3)C1)C2,7.7,70 to 80,61.6,50.6
Fc1cccc(NC(=S)NCC23CC4CC(CC(C4)C2)C3)c1,281,30 to 40,,
S=C(NCCCCCCCNC(=S)NC12CC3CC(CC(C3)C1)C2)NC12CC3CC(CC(C3)C1)C2,7.2,70 to 80,35.3,47.3
CC(NC(=S)Nc1ccc(F)cc1)C12CC3CC(CC(C3)C1)C2 (configuration not stated),1080,75 to 100,,
CC(NC(=S)NCCCCCCCCNC(=S)NC(C)C12CC3CC(CC(C3)C1)C2)C12CC3CC(CC(C3)C1)C2 (configuration not stated),,120 to 130,,
S=C(NCC12CC3CC(CC(C3)C1)C2)Nc1ccc(C23CC4CC(CC(C4)C2)C3)cc1,5900,65 to 75,,
CC(NC(=S)NC1C2CC3CC(C2)CC1C3)C12CC3CC(CC(C3)C1)C2 (configuration not stated),7780,30 to 40,,
S=C(NC1C2CC3CC(C2)CC1C3)NC1C2CC3CC(C2)CC1C3 (configuration not stated),131,50 to 60,,
S=C(Nc1ccc(C23CC4CC(CC(C4)C2)C3)cc1)NC1C2CC3CC(C2)CC1C3 (configuration not stated),5940,175 to 200,,
CC(NC(=S)NC12CC3CC(CC(C3)C1)C2)C12CC3CC(CC(C3)C1)C2 (configuration not stated),60.3,,,
S=C(NCCCCCCCCNC(=S)NC12CC3CC(CC(C3)C1)C2)NC12CC3CC(CC(C3)C1)C2,9.8,40 to 50,374,1170
Fc1ccc(NC(=S)NCCC23CC4CC(CC(C4)C2)C3)cc1,148,125 to 150,,
